IMP-1 inh: blocks Pseudomonas aeruginosa IMP-1 metallo-beta-lactamase; purified IMP-1, nitrocefin hydrolysis, epi-absorbance fluorescence; inhibition, % at 5.6 µM; hit rate 0.45% among 290,000;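 active means inhibition above the mean plus 3 SD of all compounds in the same screening run, cut at about 4.5% in these data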;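 further: 0% = IMP-1 with DMSO and 100% = DMSO wells lacking enzyme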
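System: Purified IMP-1 | Read-out basis: Percent enzyme inhibition | Controls: IMP-1 with DMSO as 0%, enzyme-free DMSO as 100% | Replicates: One well per compound | Doses: 5.6 µM nominal single concentration | Detection: Epi-absorbance fluorescence, 480 nm excitation, 530 nm emission | Incubation: 25 °C, 15 min preincubation, 25 min reaction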
Runt-SMMHC FRET: blocks binding of human RUNX1 Runt domain to CBFb-SMMHC | Q01196+Q13951 | Cerulean-Runt/Venus-CBFb-SMMHC FRET ratio 530/480, 1 h | inhibition, % at 20 µM | hit rate 0.74% among 220,000;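 active means mean inhibition across duplicate retests at 20 µM reaching about 50%, limit read from the data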;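 further: 0% = DMSO wells and 100% = wells with excess untagged CBFb-SMMHC; inhibitors lower the FRET ratio by blocking Runt binding to CBFb-SMMHC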
Target sequence (Q01196 whole entry, looked up, the tested form may be a part): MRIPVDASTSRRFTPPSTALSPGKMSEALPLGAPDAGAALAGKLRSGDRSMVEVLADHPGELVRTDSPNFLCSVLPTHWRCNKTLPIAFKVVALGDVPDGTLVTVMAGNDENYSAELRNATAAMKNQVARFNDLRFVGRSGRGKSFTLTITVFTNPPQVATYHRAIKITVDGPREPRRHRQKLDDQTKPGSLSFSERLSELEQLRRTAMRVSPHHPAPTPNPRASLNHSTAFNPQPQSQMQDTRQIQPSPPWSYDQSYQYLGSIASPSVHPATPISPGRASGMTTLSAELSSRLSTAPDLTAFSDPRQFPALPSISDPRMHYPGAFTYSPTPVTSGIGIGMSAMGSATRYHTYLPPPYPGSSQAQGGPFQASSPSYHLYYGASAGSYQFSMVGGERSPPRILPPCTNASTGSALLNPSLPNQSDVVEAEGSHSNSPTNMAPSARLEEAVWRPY
Target sequence (Q13951 whole entry, looked up, the tested form may be a part): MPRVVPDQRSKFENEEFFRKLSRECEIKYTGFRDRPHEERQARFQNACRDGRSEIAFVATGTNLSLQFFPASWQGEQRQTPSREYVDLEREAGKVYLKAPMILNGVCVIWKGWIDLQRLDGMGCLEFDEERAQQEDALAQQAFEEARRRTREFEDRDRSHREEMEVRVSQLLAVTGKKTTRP
RanGTP-Impb inh: disruptors of Ran-importin-beta complex formation – biochemical, FRET, CFP-Ran, YFP-importin-beta, homogeneous, primary screen | cell-free CFP-Ran/YFP-importin-beta FRET ratio | hit rate 1.1% among 300,000 | inhibition, % (test concentration not listed);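 active means more than half of the replicate wells show a fall in the fluorescence ratio signal beyond about 16%, limit read from the data, passing the limit was not always enough; inconclusive means exactly half of the replicate wells pass the set limit; inactive means fewer than half of replicates pass the limit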;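 further: 0% = DMSO wells and 100% = Ran loaded with GDP instead of GTP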
VIM-2 inhibitor: inhibitors of Pseudomonas aeruginosa VIM-2 metallo-beta-lactamase; purified VIM-2, nitrocefin hydrolysis, epi-absorbance fluorescence; inhibition, % at 5.6 µM; hit rate 0.89% among 290,000; AID 1527;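 active means inhibition above the mean of all tested compounds plus 3 SD, cutoff set per screening run, cut at about 7.5% in these data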;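 further: red hydrolysis product quenches plate fluorescence so inhibitors raise well fluorescence; 0% = enzyme with DMSO and 100% = DMSO without enzyme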
Runt-CBFb FRET: inhibitors of human RUNX1 Runt domain binding to CBFb. Cerulean-Runt/Venus-CBFb FRET ratio 530/480, 1 h. inhibition, % at 20 µM. hit rate 0.46% among 220,000;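 active means inhibition over about 50% at 20 µM in the single-dose screen, limit read from the data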;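 further: 0% = DMSO wells and 100% = excess unlabeled CBFb competitor control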
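Assay system: Cerulean-Runt domain fusion protein, energy donor; Signal: fluorescence energy transfer, 422 nm excitation, 530/480 nm emission; Timing: 1 h compound exposure, room temperature; Control set: unlabeled CBFb; Medium: Tris buffer pH 7.5 with salts and BSA; Compound: single test concentration of 20 µM, 1% DMSO final; Probe or stimulus: Venus-CBFb 100 nM.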
YIC counter: counter-screen YIC FRET for RanGTP-importin-beta inhibitors. shares compounds with RanGTP-Impb inh. hit rate 40% among 1,000. IC50, µM. AID 435026. Purified YIC probe, intramolecular FRET ratio YFP/CFP;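 active means fitted half-maximal inhibitory concentration no more than tenfold above the top dose tested; inconclusive means flat fit with 30 to 70% activity, or poor fit; inactive means half-maximal concentration beyond tenfold above the top dose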
Numbers without * were called inactive. Only some compounds are listed: those with a hit (about 2.6% of all), similar ones and a draw of the others.

`Cc1ccc(C)c(OCCCCn2ccnc2)c1` gave IMP-1 inh -2.6, Runt-SMMHC FRET 1.1, RanGTP-Impb inh 1.0, VIM-2 inhibitor -4.8 and Runt-CBFb FRET 2.4.
`N#CC1=C(N)SC(N)=C(C#N)C1c1cccc(Oc2ccccc2)c1` gave IMP-1 inh 1.5, Runt-SMMHC FRET 78.2*, RanGTP-Impb inh 24.2*, VIM-2 inhibitor 1.0, Runt-CBFb FRET 39.4 and YIC counter >50.
For COCc1ccc(CN2CCCC(CO)(Cc3ccccc3C)C2)o1 (stereo not given) the results were IMP-1 inh -4.4, Runt-SMMHC FRET 0.5, RanGTP-Impb inh 22.8*, VIM-2 inhibitor -2.1, Runt-CBFb FRET -0.7 and YIC counter >50.
Screening COc1ccc(CCNC(=O)c2cc3c(=O)n4ccccc4nc3n(CC3CCCO3)c2=N)cc1OC (stereo not given) returned IMP-1 inh -0.2, RanGTP-Impb inh 18.2*, VIM-2 inhibitor 4.2 and YIC counter 27.5*.
For CCc1nnc(NC(=O)CSc2nnc(-c3ccccc3O)n2CC)s1 the results were IMP-1 inh -2.1, Runt-SMMHC FRET -1.0, RanGTP-Impb inh 5.0, VIM-2 inhibitor -3.6 and Runt-CBFb FRET 0.4.
Screening O=C(Cc1ccc(S(=O)(=O)N2CCOCC2)s1)Nc1cc(C(F)(F)F)ccc1N1CCCC1 returned RanGTP-Impb inh 9.3.
CN=C(Nc1cc(C)nn1CCC#N)c1ccccc1 was read as IMP-1 inh -2.4, Runt-SMMHC FRET -2.8, RanGTP-Impb inh 19.4*, VIM-2 inhibitor -3.2, Runt-CBFb FRET 0.6 and YIC counter >50.
CC12CCC(C(=O)NCc3ccccn3)(OC1=O)C2(C)C (stereo not given) was read as IMP-1 inh -2.9, Runt-SMMHC FRET -2.4, RanGTP-Impb inh -3.1, VIM-2 inhibitor -2.4 and Runt-CBFb FRET 1.6.
CC1CCCCN1C(=O)c1cc2ccccc2cc1O (stereo not given) was read as IMP-1 inh -1.4, RanGTP-Impb inh -5.4 and VIM-2 inhibitor 0.3.
For CCOc1ccc(C2C(C(=O)OC)=CN(CCOC)C=C2C(=O)OC)cc1 the results were IMP-1 inh -1.2, Runt-SMMHC FRET 106.9*, RanGTP-Impb inh 20.6*, VIM-2 inhibitor -1.4, Runt-CBFb FRET 101.6* and YIC counter 15.1*.
Screening COc1ccc(C2NC(C(=O)O)Cc3c2[nH]c2ccccc32)cc1CN1CCN(c2ccc(F)cc2)CC1 (stereo not given) returned IMP-1 inh -3.6, Runt-SMMHC FRET 38.0, RanGTP-Impb inh 23.6*, VIM-2 inhibitor -3.5, Runt-CBFb FRET 7.8 and YIC counter 8.57*.
For CCN(CC)c1ccc(/C=N/NC(=O)c2c(Cl)cnn2C)c(O)c1 the results were IMP-1 inh -4.7, Runt-SMMHC FRET 82.6*, RanGTP-Impb inh 22.1*, VIM-2 inhibitor -2.9, Runt-CBFb FRET 73.7* and YIC counter 4.05*.
For Cc1c(CC(=O)NCC(C)C)c(=O)oc2cc3c(cc12)CCC(C)(C)O3 the results were IMP-1 inh -2.8, RanGTP-Impb inh 3.2 and VIM-2 inhibitor -3.9.
Cc1cc(C)c2c(c1)/C(=c1/sc3n(c1=O)CN(c1ccccc1)CN=3)C(=O)N2 was read as IMP-1 inh -2.6, Runt-SMMHC FRET -0.4, RanGTP-Impb inh 53.6*, VIM-2 inhibitor 0.1, Runt-CBFb FRET -2.3 and YIC counter >50.
For OC1CCN(c2cc(-c3ccccc3)nc3cc(-c4ccc(F)cc4)nn23)CC1 the results were IMP-1 inh -1.1, Runt-SMMHC FRET 8.0, RanGTP-Impb inh 2.9, VIM-2 inhibitor -0.2 and Runt-CBFb FRET 2.0.
Screening Cc1ccccc1NC(=O)/C(C#N)=C\c1cn(CC(=O)O)c2ccccc12 returned IMP-1 inh 0.7, RanGTP-Impb inh 20.0*, VIM-2 inhibitor 0.6 and YIC counter 50.7*.
CCOc1ccc(C(=O)c2cc3ccc(O)cc3oc2=O)cc1 was read as IMP-1 inh -3.3, Runt-SMMHC FRET 90.0*, RanGTP-Impb inh 52.7*, VIM-2 inhibitor -0.6, Runt-CBFb FRET 86.5* and YIC counter 7.96*.
Screening COCCN(Cc1ccccc1)C(=O)c1cccc(S(=O)(=O)N(C)c2c(C)n(C)n(-c3ccccc3)c2=O)c1 returned RanGTP-Impb inh -2.1.
For CN1CCc2c(sc(NC(=O)c3ccc(S(=O)(=O)N4CCOCC4)cc3)c2C(N)=O)C1 the results were IMP-1 inh -1.6, Runt-SMMHC FRET 1.7, RanGTP-Impb inh 19.3*, VIM-2 inhibitor -0.7, Runt-CBFb FRET 0.7 and YIC counter 46*.
For Nc1c(C(=O)NC2CCCC2)c2nc3ccccc3nc2n1/N=C/c1ccco1 the results were IMP-1 inh -3.8, Runt-SMMHC FRET 25.3, RanGTP-Impb inh 26.4*, VIM-2 inhibitor -5.6, Runt-CBFb FRET 20.8 and YIC counter 9.48*.
`Oc1c(Cl)cc(Cl)c2cccnc12` gave IMP-1 inh -0.8, Runt-SMMHC FRET -15.7, RanGTP-Impb inh -1.3, VIM-2 inhibitor -1.9 and Runt-CBFb FRET -5.4.
Screening C/C(=C\C(=O)C(F)(F)F)Nc1ccc(C(F)(F)F)cc1 returned IMP-1 inh -1.1, Runt-SMMHC FRET 3.2, RanGTP-Impb inh 20.4*, VIM-2 inhibitor -2.7, Runt-CBFb FRET 0.5 and YIC counter >50.
`O=C(Nc1nc2ccc(S(=O)(=O)N3CCCCC3)cc2s1)c1cccnc1` gave IMP-1 inh -2.8, Runt-SMMHC FRET -7.0, RanGTP-Impb inh 22.0*, VIM-2 inhibitor -3.0, Runt-CBFb FRET -10.7 and YIC counter >26.
c1cncc(Nc2c3ccccc3nc3ccccc23)c1 was read as IMP-1 inh -1.4, RanGTP-Impb inh 33.9*, VIM-2 inhibitor 10.1* and YIC counter >50.
Screening COc1ccc(/C=C(\C#N)C(=O)OCC(=O)NC2CC2)cc1 returned IMP-1 inh -2.5, Runt-SMMHC FRET 0.8, RanGTP-Impb inh 0.0, VIM-2 inhibitor -2.2 and Runt-CBFb FRET 0.1.
Cc1cccn2c(=O)c3cc(S(=O)(=O)c4ccc(Br)cc4)c(=N)n(C4CCCC4)c3nc12 was read as IMP-1 inh -1.0, RanGTP-Impb inh 2.6 and VIM-2 inhibitor -2.5.
For Cc1ccc(-c2nn3c(C)nnc3c3ccccc23)cc1S(=O)(=O)NCc1ccccc1 the results were IMP-1 inh -1.0, Runt-SMMHC FRET 2.9, RanGTP-Impb inh -2.7, VIM-2 inhibitor -1.3 and Runt-CBFb FRET -3.3.
For COc1ccc(/C=C/C(=O)N2CCN(c3ccccn3)CC2)c(OC)c1OC the results were IMP-1 inh -2.8, RanGTP-Impb inh 2.7 and VIM-2 inhibitor 2.2.
For Cc1cc(C)c(C#N)c(SCC(=O)c2cc(C)n(CCc3ccccc3)c2C)n1 the results were IMP-1 inh -0.9, Runt-SMMHC FRET -3.1, RanGTP-Impb inh 12.3, VIM-2 inhibitor 0.4 and Runt-CBFb FRET -3.9.
Screening Cn1c(=S)[nH]c2ccccc21 returned IMP-1 inh -5.8, Runt-SMMHC FRET 1.9, VIM-2 inhibitor -1.8 and Runt-CBFb FRET 3.8.
For O=C(Nc1ccc(NC(=O)c2cccs2)c(Cl)c1)c1cccs1 the results were IMP-1 inh -1.1, RanGTP-Impb inh -0.1 and VIM-2 inhibitor 0.2.

Screening data deposited in PubChem by several laboratories.
